From the RNAGym collection of RNA variant scans (doi:10.1126/science.aae0568)
Variants at the floor of the assay were thinned out.

B1: tRNA (parent)
chain: GUUCCGUUGGCGUAAUGGUAACGCGUCUCCCUCCUAAGGAGAAGACUGCGGGUUCGAGUCCCGUACGGAACG

Variants of: B1
Assay: yeast fitness relative to wild type (ratio to wild type); higher = fitter; tRNA-Arg(CCU), competitive growth, 37 C, YPD
Summary of the method: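 Genotype frequency changes were the basis for Darwinian fitness relative to wild type. The frequencies came from 100-nucleotide paired-end sequencing of gene amplicons from the start population and each end population of pooled yeast strains with tRNA-Arg(CCU) gene variants at the native locus. Competition ran in YPD at 37°C for 24 hours in six replicates, genotypes needed ≥ 100 starting reads, and estimates < 0.5 were set to 0.5.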

Variant | yeast fitness
GUUCCGUUGGCGUAAUCGUAAAGCGUCCCCCUCCUAAGGGGAAGCCUGCGGGUUCGAGUCCCGUAGGGUACG [G17C C22A U28C A40G A45C C66G A69U] | ≤ 0.5
GUUCAGUUGGCGUAAUGGUAACGCGUCUCCCUCCUAAGGAGAAGUCUGUGGGUUCGAGUCCCGUACGGAACG [C5A A45U C49U] | 0.64
GUUCCGUUGGCGUAAUGGUAACGCGUCUCCCUAUUAAGGAGAAGACUGCGGAUUCGGGUCCCGUACGGAACG [C33A C34U G52A A57G] | ≤ 0.5
GGUCCGUUCGCGUCAUGGUAACGCGUUUCCCUCCUAAGGAGAAGACUGCGGGUUCGAAUCCCGUACGGAACG [U2G G9C A14C C27U G58A] | ≤ 0.5
GUUCCGUUGGCGUAAGGGUAAGGCGUCUCCCUCCUAAGGAGAAGACGGCGGGUUCGAGUCCCGUACGGAACG [U16G C22G U47G] | 0.557
GUUCCGUUGGCGUAGUGGUACCGCGUCUCCCUCCUAAGCAGAAGGCUGCGGGCUCGAGUCCCGUACGGAACG [A15G A21C G39C A45G U53C] | ≤ 0.5
GUUCCGUUGGCAUAAUGCUAACGCGUCUUCCUCCUAAGGAGAAGACUGCGGGUUCGAGUCCCGUACGGAACG [G12A G18C C29U] | 0.599
GUUCCGUUGGCGUAAUGGUAACGCGUAUCCCUCCUAAGGCGAAGUCUGCGGGUUCGUGUCCCGUACGGAACG [C27A A40C A45U A57U] | ≤ 0.5
GUUCCGUUGGCGUAAUGGUAACGCGUCUCCCUCCUAAGGAGGAGACUGCGUGUUCGAGUCCCGUACGGACCG [A42G G51U A70C] | ≤ 0.5
GUUCCGUUGGCGUAAUGGUACCGCGUCUCCCUUCUAAGGAGAAGACUGCGGGUUCGAGUCACGUACGCAACG [A21C C33U C61A G68C] | ≤ 0.5
GUUCCGUUGGCGUAAUGGUAACGCGUCUCCCUCCUAAGGAGUACACUGCGGGUUCGAGUCCCGUCCGGAACG [A42U G44C A65C] | ≤ 0.5
GUUCCGUUGGCGUAAUGGUAACGCGUCUCCCUCAUAAGGAGAAGCCUGCGGGUUCGAGUCCCGUACGGACCG [C34A A45C A70C] | 0.701
GUUCCGUUGGCGUAUUGGUAACGCGUCUCCCUCCUAAGGAGAAGACAGCGGGUUCGAGUCCCAUACGGAACG [A15U U47A G63A] | ≤ 0.5
GUUCCGUUGGCGUAAUGGUAGCGGGUCUCCAUCCUAAGGAGAAAACUGCGGGUUCGAGUCCCGUACGGAACG [A21G C24G C31A G44A] | 0.571
GUUCCGUUGCCGUAAUGGUAACGCGUCUCCCUCCUAAGGAGAAGACUGCGGGUUCGAGUCCUGAACGGAACG [G10C C62U U64A] | ≤ 0.5
GUUCCGUUGGCGUAAUGGUAACGCGUCUCCCUCAUAAGGGGAAGACUGCGGGUUCGAGUCCCGUACGGAACG [C34A A40G] | 0.609
GUUCCGUUGGCGUAAUGGUAACGAGGCUCCCUCCUAAGGAGACGACUGCGGGUUCGAGUCCCGCACGGAACG [C24A U26G A43C U64C] | ≤ 0.5
GUUACGUUGGCGUAAUAGCAACGCGUCUCCCUCCUAAGGAAAAGACUGCGGGUUCGAGUCCCGUAUGGAACG [C4A G17A U19C G41A C66U] | ≤ 0.5
GUUCCGCUGGCGUGAUGGUAACGCGUCUUCUUUCUAAGGAGAAGACUGCGGGUUUGAGUCCCGUACGGAACG [U7C A14G C29U C31U C33U C55U] | ≤ 0.5

Variant | yeast fitness
GUUCCGUUGGCGUAAUGGUAACGCGUUUCCCUCCGAAGGAGUAGACUGCGGGUUCGAGUCCCGUACGGAACG [C27U U35G A42U] | ≤ 0.5
GUUCCGUUGGCGUAAUGGUAUAGCGUCUCCCUCCUAACGAGAAGACUGCGGGUGCGAGUACCGUACGGAACG [A21U C22A G38C U54G C60A] | 0.846
GUUCCGUUGGCGUAAUGGUAACGCGUCUCCCUUCAAAGGAGAAGACUGCGGGUUCGAGUCCCGUACGGAACG [C33U U35A] | ≤ 0.5
GUUCCGUUGGCGUAAUGGUUACGCGUCUGCCUCCUAAGGAGAAGACUGGGGGUUCGAGUCCCCUACGGAACG [A20U C29G C49G G63C] | 0.543
GUUCCGUUGGGGUAAUGGUAACGCGUCUCCCUCCUCAGGAGAAGACUGCGGGUUCAAGUCCCGUACGGAACG [C11G A36C G56A] | 0.533
GUUCCGUUGGCGUAAUGGUAACGCGUCACCCUCCUAAGGAGAGGACUGCGGGUUCGAGUCCCGUACGCAACG [U28A A43G G68C] | 0.642
GUUCCGUUGGCGUAAUGGUAACGUGUCUCCCUCCUAAGGAGAGGACUGCGGGUUCGAGUCCCGUACGGAACG [C24U A43G] | 1.02
GUUCCGGUGGCGUAAUGGUAACGCGUCUCCCUCCUAAGGAGAGGACUGCGGGUUCGAGUCCCGUACGGAACG [U7G A43G] | 0.806
GUUCCGUUGGCGUAAUCGUAACGCGUCUCCCUCCAAAGGAGAAGACUGCGGGUUCGAGUCCCGUACGGAACG [G17C U35A] | ≤ 0.5
GUUCCGUUGGCGUAAUGGUAACGCAUCUCCCUCCUAAGGAGAAGAAUGCGGGUUCGAGUCCCGUACGGAACG [G25A C46A] | 0.876
GUUCCGUUGGCGAAAUGGUAAGGAGUCUCCCUCCUAAGGAGAAGAGUGCGGGUUUGAGUCCCGUACGGAACG [U13A C22G C24A C46G C55U] | 0.551
GUUCCGUUGGCGUAAUGGUAACCCGUCUCGCUCCUAUGGAGAAGACUGCGGGUUCGAGUCCUGUUCGGAACG [G23C C30G A37U C62U A65U] | ≤ 0.5
GUUUCGUUGGCGUAAUGGUAACGAGUCUCCCUCCUAAGGAGAAGACGGCGGGUUCGAGCCCCGUACGGAACG [C4U C24A U47G U59C] | ≤ 0.5
GUUCCGUUGGCGUAAUGGUAACACGUCUCCCUCCUAAGGAGAAGACUGAGGGUUCGAAUCCCGUACGGAACG [G23A C49A G58A] | ≤ 0.5
GUUCCGUUGGCGUAAUGGUAACGCGCUUCCCUCCUAAGGAGAAGACUGCGGGUUCGGGUCCCGUACGGAACG [U26C C27U A57G] | 0.725
GUUCCAUUGCCGUAAUGGUGAUGCGUCUCCCUCCUAACGAGAAGACUGCGGGUUCGAGUCGCGUACGGAACG [G6A G10C A20G C22U G38C C61G] | ≤ 0.5
GUUUCGUUGGCGUAAUGGUAAGGCGUCACCCUCCUUAGGAGAAGACUGCGGGUUCGAGUCCCGUUCGGAACG [C4U C22G U28A A36U A65U] | ≤ 0.5
GUUCCGUUAGCGUAAUGGUAACGCGUCUCCCUCCUAAGGAGAAGACUGGGGGUUCGAGUCCCGUACGGAACG [G9A C49G] | 0.896
